Hits are enriched below; roughly 9.5% of the tested compounds scored in any of these assays.
HEK293 NFkB inh: inhibitors of PMA/ionomycin-induced NF-kB reporter, primary screen, antigen receptor NF-kB inhibitor project, cell-based, HEK-293 luciferase reporter, luminescence; HEK-293 NF-kB luciferase reporter; inhibition, % at 3 µM; 0.21% of 62,000 active; AID 465, 2006;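 active = inhibition above the mean of all tested compounds plus 3 SD, cut at about 40% in these data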
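Timing: 1 h pretreatment, 16 h stimulation, 37 °C; system: HEK-293 cells with stable firefly luciferase reporter driven by four HIV NF-kB elements; doses: 3 µM once, 0.30% DMSO; measured by: luciferase luminescence; control set: DMSO and 10 µM reference inhibitor; repeats: single test; reagent: PMA plus ionomycin mix as NF-kB-activating stimulus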
mHtt clearance: clearance of mutant huntingtin inclusions, primary screen, imaging, HeLa Exon1htt(103Q)mCFP, confocal imaging. aggregate imaging; zero = plate's median compound well. inhibition, % at 1.5 µM. 0.42% of 47,000 active. AID 853, 2007;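 active = inhibition of aggregate fluorescence above about 70%, also judged a hit by eye on the cell image, limit read from the data, passing the limit was not always enough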;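 note: cells exposed to compound for three days before fixation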
M1 antagonist: antagonists of rat M1 muscarinic receptor. CHO-M1 cells, Fluo-4 calcium, ACh EC80 antagonist mode; active compounds read low. 3.4% of 64,000 active. AID 628, 2007. Muscarinic acetylcholine receptor M1 (Rattus norvegicus), P08482. B-score at 10 µM;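 active = calcium fluorescence response, raw or row-and-column corrected B-score, differing from the plate sample mean either way at a set confidence level, mostly lower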
Jurkat viability: cytotoxicity toward Jurkat T cells, primary screen, cytotoxicity control, cell-based, Jurkat E6.1, 60K MLSMR library; 1.2% of 56,000 active; Jurkat E6.1 viability, ATP luminescence, 48 h; inhibition, % at 4 µM;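 active = inhibition above the mean inhibition of all tested compounds plus 3 SD, cut at about 28% in these data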
M1 agonist: M1 muscarinic receptor agonists, primary screen, CHO-M1 cells, Fluo-4 calcium, agonist mode. Fluo-4 calcium fluorescence; active compounds read high. B-score at 10 µM. 3% of 64,000 active. AID 626, 2007;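 active = fluorescence rise, raw or as B-score row- and column-corrected plate score, outside the 99.7% band of its plate's samples, either direction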
D1 allo mod: D1 CRE-luciferase signal change, two-sided – cell-based, HEK293 D1, dopamine EC30, D1 allosteric modulator project, primary screen; D(1A) dopamine receptor (Homo sapiens), P21728; dopamine EC30 potentiation; actives deviate in either direction; B-score at 10 µM; 5.9% of 58,000 active; AID 641, 2007;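 active = luminescence count or its row- and column-corrected plate score outside the 99.7% band of the plate's sample wells, on either side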
Target sequence (P21728 whole entry, looked up): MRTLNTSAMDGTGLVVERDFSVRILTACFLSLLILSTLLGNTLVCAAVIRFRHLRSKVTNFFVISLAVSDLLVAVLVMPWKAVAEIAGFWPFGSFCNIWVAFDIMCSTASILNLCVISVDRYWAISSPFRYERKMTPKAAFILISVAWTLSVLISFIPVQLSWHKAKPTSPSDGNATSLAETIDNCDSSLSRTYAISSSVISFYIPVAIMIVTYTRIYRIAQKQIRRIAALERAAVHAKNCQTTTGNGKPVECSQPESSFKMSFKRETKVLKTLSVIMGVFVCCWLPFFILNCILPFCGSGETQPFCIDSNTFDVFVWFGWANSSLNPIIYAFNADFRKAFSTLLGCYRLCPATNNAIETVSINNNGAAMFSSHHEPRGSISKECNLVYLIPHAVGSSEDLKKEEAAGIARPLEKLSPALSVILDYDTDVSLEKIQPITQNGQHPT
Each line names hits and unclear results; the compound was inactive in the other large screens.

N#CC1=C(N)C(C#N)(C#N)C(c2cccnc2)C2COCC=C12 (centres undefined)	none
Cc1csc(NC(=O)c2cc3c(s2)CCC3)n1	D1 allo mod -5.6 (no result: Jurkat viability)
CCC(CC)c1nnc(NC(=O)c2c(C)nn(Cc3ccccc3Cl)c2C)s1	none (no result: HEK293 NFkB inh, M1 antagonist, Jurkat viability, M1 agonist, D1 allo mod)
O=C(CSc1nc2ccccc2[nH]1)NCCCn1ccnc1	none (no result: mHtt clearance)
COc1ccc2c(Cl)c(-c3nnc(SCC(N)=O)n3C)sc2c1	none
CCOC(=O)N1CCN(CC(O)COCc2ccccc2)CC1 (centres undefined)	none (no result: HEK293 NFkB inh, M1 antagonist, Jurkat viability, M1 agonist, D1 allo mod)
COc1ccccc1N1CCN(c2nc3c(C)cccn3c(=O)c2C=O)CC1	none (no result: HEK293 NFkB inh, M1 antagonist, Jurkat viability, M1 agonist, D1 allo mod)
CC(C)OC(=O)c1nn2c(C(F)(F)F)cc(-c3ccc(Br)o3)nc2c1Br	M1 agonist 9.7 (no result: HEK293 NFkB inh, mHtt clearance, Jurkat viability, D1 allo mod)
CSc1cccc(NC(=O)c2ccco2)c1	none (no result: mHtt clearance)
O=C(NC1CC1)c1ccc(CS(=O)(=O)c2c(Cl)cccc2Cl)o1	none (no result: D1 allo mod)
COc1ccc(NS(=O)(=O)c2cc(C)ccc2C)cc1	Jurkat viability 74 (no result: mHtt clearance)
COc1ccc(OC)c2c(C)cc(NCCN3CCOCC3)nc12	none (no result: mHtt clearance)
Fc1ccc2c(Cl)c(-c3nnc(-c4cccs4)o3)sc2c1	D1 allo mod -6.4 (no result: mHtt clearance)
CN(CC(O)COc1ccc(OCC(O)CN(C)C2CCCCC2)cc1)C1CCCCC1 (centres undefined)	none (no result: HEK293 NFkB inh, mHtt clearance, Jurkat viability)
Cc1ccsc1C=Nc1ccc(O)cc1	Jurkat viability 48
C/C(N)=C(/C#N)C(=O)CSc1nnc(Nc2cccc(C)c2)s1	none (no result: mHtt clearance)
COc1ccc(-c2cc(C(F)(F)F)nc(N3CCOCC3)n2)cc1OC	none (no result: Jurkat viability, D1 allo mod)
O=C(NC1CCCc2ccccc21)C1CCC(CNc2c(N3CCOCC3)c(=O)c2=O)CC1 (centres undefined)	none (no result: mHtt clearance)
Cc1ccc2oc(=O)c3cnn(CC(=O)N4CCCc5ccccc54)c3c2c1	M1 antagonist 2.1
O=C(Nc1ccccc1)N(CCc1nc2ccccc2[nH]1)C1CCCC1	M1 agonist 2.3 (no result: D1 allo mod)
O=C(CN1CCN(Cc2cccc(Cl)c2)C1=O)NCc1ccccn1	none (no result: HEK293 NFkB inh, M1 antagonist, Jurkat viability, M1 agonist, D1 allo mod)
O=C(Nc1nc(-c2ccc3c(c2)OCCO3)cs1)c1ccc(S(=O)(=O)N2CCCCC2)cc1	Jurkat viability 72 (no result: mHtt clearance)
C=CCn1cnc2c(c1=O)c1nc3ccccc3nc1n2/N=C/c1ccccn1	M1 antagonist -4.1, M1 agonist 8.1 (no result: mHtt clearance)
Clc1ccccc1Nc1c2c(nc3ncnn13)CCC2	none
C=CCn1cnc2c(c1=O)c1nc3ccccc3nc1n2/N=C/c1cccc(OC)c1OC	M1 agonist 4.8 (no result: mHtt clearance)
CCC1(C(=O)OC)NC(c2ccccc2OC)C2C(=O)N(C)C(=O)C21 (centres undefined)	none
C/C=C/C=[N+](\[O-])C(C)/C(=N/O)c1ccc(F)cc1 (centres undefined)	D1 allo mod -5.7 (no result: mHtt clearance)
CC1CCCCC1NC(=O)c1ccc2c(c1)[nH]c(=O)n2C1CCCC1 (centres undefined)	none (no result: mHtt clearance)
COc1cc(C(=O)O)cc(Br)c1OC1CCCC1	none
COC(=O)CSc1nnc(-c2ccoc2C)n1-c1ccc(C)cc1	none
COc1ccc(Nc2ccc3c(c2)=NC2(CCCCC2)[N+]=3[O-])cc1	D1 allo mod -2.7 (no result: HEK293 NFkB inh, mHtt clearance, Jurkat viability)
CCCCOc1ccc(-c2nnn(CC(=O)c3c[nH]c4ccccc34)n2)cc1	none (no result: HEK293 NFkB inh, M1 antagonist, Jurkat viability, M1 agonist, D1 allo mod)
c1ccc(Nc2c3c(nc4ncnn24)CCC3)cc1	D1 allo mod -4.8 (no result: mHtt clearance)
COc1ccc(N(C)S(=O)(=O)c2cccc(C(=O)Nc3ccc(-n4cnnn4)cc3)c2)cc1	none
COc1ccc(NS(=O)(=O)c2cc(OC)ccc2NC(=O)c2cc(C)oc2C)cc1	Jurkat viability 94 (no result: mHtt clearance)
CCCc1cc(C(=O)Nc2sc3c(c2C#N)CCC3)no1	mHtt clearance 82
COC(=O)c1ccccc1NC(=O)C1CCN(C(=O)c2cc(OC)c(OC)c(OC)c2)CC1	none (no result: mHtt clearance, Jurkat viability)
COc1ccc(NC(=O)CSc2ncnc3c2cnn3Cc2ccccc2)cc1	none (no result: HEK293 NFkB inh, M1 antagonist, Jurkat viability, M1 agonist, D1 allo mod)
Cn1cnc2c(sc3nc(N4CCOCC4)c4c(c32)CC(C)(C)OC4)c1=O	D1 allo mod 3.6 (no result: mHtt clearance)
CCOCCCN1CC(C(=O)NCCc2ccccc2)CC1=O (centres undefined)	M1 antagonist 2.2
CC(C)(C)c1ccc(-c2noc(CCC(N)=O)n2)cc1	HEK293 NFkB inh 86, D1 allo mod -3.5
CCN1CCN(c2ncc3c(n2)CC(c2cc(OC)c(OC)c(OC)c2)CC3=O)CC1 (centres undefined)	Jurkat viability 80 (no result: D1 allo mod)
O=C(Nc1ccc(N2CCN(C(=O)c3ccc(Cl)cc3)CC2)cc1)c1cc2ccccc2o1	none (no result: HEK293 NFkB inh, M1 antagonist, Jurkat viability, M1 agonist, D1 allo mod)
CCc1ccc(NS(=O)(=O)c2cc(OC)ccc2OC)cc1	Jurkat viability 29 (no result: mHtt clearance)
CN(C)C(=O)CCc1nc(-c2ccc(C(C)(C)C)cc2)no1	none
CC(NC(=O)CSc1nc2sc3c(c2c(=O)n1-c1ccccc1)CCCC3)c1ccccc1 (centres undefined)	mHtt clearance 91 (no result: HEK293 NFkB inh, M1 antagonist, Jurkat viability, M1 agonist, D1 allo mod)
COc1ccc(NC(=O)c2sc(SCc3ccccc3)nc2N)cc1	none (no result: HEK293 NFkB inh, M1 antagonist, Jurkat viability, M1 agonist, D1 allo mod)
O=C(COC(=O)Cc1ccsc1)NC1CCCCCC1	mHtt clearance 74
O=CN1CCN(C(=O)c2ccccc2F)CC1	D1 allo mod -3.2
Fc1ccc(Br)cc1C1C=C(c2cccnc2)Nc2ncnn21 (centres undefined)	Jurkat viability 39 (no result: mHtt clearance)
COc1cc(NC(=O)CSc2nccc(C)n2)c(C(=O)O)cc1OC	M1 antagonist 1.2
CCCc1cc(C(=O)NCC(C)C)no1	none
Cc1cc(NC(=O)CSc2nnc3c(C)cc4c(C)ccc(C)c4n23)no1	Jurkat viability 90 (no result: mHtt clearance)
CSc1nnc2c(n1)OC(c1ccc(C(=O)O)cc1)N(C(C)=O)c1ccccc1-2 (centres undefined)	none
O=C(NCC(c1cccs1)N1CCOCC1)c1ccc(Cl)s1 (centres undefined)	Jurkat viability 95 (no result: mHtt clearance)
CCCCCc1c(C)c(C#N)c2nc3ccccc3n2c1-n1ccnc1C	none (no result: HEK293 NFkB inh, M1 antagonist, Jurkat viability, M1 agonist, D1 allo mod)
O=c1c2c3nc4ccccc4nc3n(CCN3CCOCC3)c2ncn1CCN1CCOCC1	M1 agonist 2.7 (no result: mHtt clearance, D1 allo mod)
CC(=O)N1CC=C2C(C#N)=C(N)C(C#N)(C#N)C(CCc3ccccc3)C2C1 (centres undefined)	none (no result: mHtt clearance)
NC(=O)NC(Cc1ccccc1)c1ccccc1 (centres undefined)	M1 agonist 2.3 (no result: mHtt clearance, D1 allo mod)
CNC(=O)CCc1nc(-c2ccc(C(C)(C)C)cc2)no1	HEK293 NFkB inh 70 (no result: D1 allo mod)
Cc1ccc2c(c1)c1c(n2CC(O)Cn2c(C)nc3ccccc32)/C(=N\O)CCC1 (centres undefined)	mHtt clearance 100
O=C(CSc1nnnn1-c1cccc2c1CCCC2)N1CCCCC1	none (no result: HEK293 NFkB inh, M1 antagonist, Jurkat viability, M1 agonist, D1 allo mod)
CCCC(=O)C1=C(O)C(C(=O)OC)C(C)(C)CC1=Nc1ccncc1 (centres undefined)	none (no result: mHtt clearance)
C=CCn1cnc2c(c1=O)c1nc3ccccc3nc1n2-c1ccccc1	M1 antagonist -14 (no result: mHtt clearance)
Cc1cc(C)n(CCCNC(=O)c2ccc(S(=O)(=O)NCc3ccco3)cc2)n1	none (no result: mHtt clearance)

Compound activity: PubChem, several laboratories
